Experimental data: ChEMBL document CHEMBL1130233, “N6-cyclopentyl-3'-substituted-xylofuranosyladenosines: a new class of non-xanthine adenosine A1 receptor antagonists” (J Med Chem, 1997)

How the values were obtained:
[1] = biological target: T1, Adenosine receptor A1 (Rattus norvegicus, UniProt P25099); assay: Affinity for adenosine A1 receptor was determined, in the absence of GTP in rat cortical membrane.; assay type: cell membranes
T1 sequence (P25099 whole entry): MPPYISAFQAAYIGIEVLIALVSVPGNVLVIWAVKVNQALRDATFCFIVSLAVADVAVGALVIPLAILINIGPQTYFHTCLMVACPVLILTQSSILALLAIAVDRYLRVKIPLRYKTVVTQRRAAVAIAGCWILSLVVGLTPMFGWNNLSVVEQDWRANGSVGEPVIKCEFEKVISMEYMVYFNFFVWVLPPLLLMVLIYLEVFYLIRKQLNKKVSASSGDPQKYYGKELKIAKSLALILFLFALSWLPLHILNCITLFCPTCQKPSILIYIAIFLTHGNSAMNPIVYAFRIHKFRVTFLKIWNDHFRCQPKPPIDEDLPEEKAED
In short: (§1)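 Rat cerebral cortex membranes were used for displacement of the tritiated antagonist [3H]DPCPX. GTP shift is the apparent Ki with GTP divided by the apparent Ki without GTP. There were three or four independent experiments, each in duplicate.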

[2] = biological target: T1, Adenosine receptor A1; assay: Affinity for adenosine A1 receptor was determined, in the presence of GTP in rat brain cortex; assay type: tissue-based
In short: as §1, with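 “[3H]DPCPX. Assays were run with and without 1 mM GTP, and Ki values were derived from the displacement data.” for “[3H]DPCPX.”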

[3] = biological target: T2, Adenosine receptor A1 (Rattus norvegicus) (UniProt P25099); assay: GTP shift ratio of the apparent Ki values in the presence and absence of GTP.
T2 sequence (whole entry): T1 sequence (P25099 whole entry)
In short: as §1, with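 “[3H]DPCPX. Assays were run with and without 1 mM GTP, and Ki values were derived from the displacement data.” for “[3H]DPCPX.”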

[4] = biological target: Adenosine receptor A2a (Rattus norvegicus) (UniProt P30543); assay: Affinity for adenosine A2a receptor of rat striatal membrane using [3H]-CGS- 21680 at 10e-5 M
Adenosine receptor A2a (Rattus norvegicus), sequence (P30543 whole entry): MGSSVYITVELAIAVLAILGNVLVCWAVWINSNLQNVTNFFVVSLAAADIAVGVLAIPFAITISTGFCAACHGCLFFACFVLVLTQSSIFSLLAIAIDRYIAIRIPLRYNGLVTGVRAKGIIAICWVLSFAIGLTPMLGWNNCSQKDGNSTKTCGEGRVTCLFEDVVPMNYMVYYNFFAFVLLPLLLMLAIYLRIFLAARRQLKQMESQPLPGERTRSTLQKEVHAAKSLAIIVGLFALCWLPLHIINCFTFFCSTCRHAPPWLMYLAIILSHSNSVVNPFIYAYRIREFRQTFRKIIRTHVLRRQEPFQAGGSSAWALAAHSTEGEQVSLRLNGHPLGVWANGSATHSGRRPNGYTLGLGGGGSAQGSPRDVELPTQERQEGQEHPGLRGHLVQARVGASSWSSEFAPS
In short: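 On rat striatal membranes with [3H]CGS 21680 as radioligand, the value is the percentage of radioligand still bound to the receptor in the presence of 10⁻⁵ M test ligand.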

[5] = biological target: Adenosine receptor A2a (Rattus norvegicus, UniProt P30543); assay: Affinity for adenosine A2a receptor was determined on rat striatal membrane using [3H]-CGS- 21680 as radioligand; parameters: species or system Striatum
Adenosine receptor A2a, sequence (P30543 whole entry): as above
In short: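 Rat striatal membranes were used for displacement of [3H]CGS 21680 as radioligand, and Ki values were derived from the displacement data. There were three or four independent experiments, each performed in duplicate.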

Row | Compound | Ki [1] | Ki [2] | Ratio [3] | percent radioligand bound [4] | Ki [5]
1 | O=C(Cc1ccccc1)N[C@H]1C(CO)OC(n2cnc3c(NC4CCCC4)ncnc32)C1O (stereo partly drawn) | 850 nM | 770 nM | 0.95 | 50% | –
2 | Nc1ncnc2c1ncn2C1OC(CO)[C@H](NC(=O)CCCCc2ccccc2)C1O (stereo partly drawn) | 7840 nM | 5740 nM | 0.73 | – | 4660 nM
3 | Cc1ccc(C(=O)N[C@H]2C(CO)OC(n3cnc4c(NC5CCCC5)ncnc43)C2O)cc1 (stereo partly drawn) | 83 nM | 68 nM | 0.84 | – | 790 nM
4 | [N-]=[N+]=N[C@@H]1[C@@H](O)[C@H](n2cnc3c(NC4CCCC4)ncnc32)O[C@@H]1CO | 8470 nM | 11200 nM | 1.4 | – | 2410 nM
5 | O=C(CCCC1CCCCC1)N[C@H]1C(CO)OC(n2cnc3c(NC4CCCC4)ncnc32)C1O (stereo partly drawn) | 190 nM | 150 nM | 0.8 | 74% | –
6 | COc1ccc(C(=O)N[C@H]2C(CO)OC(n3cnc4c(NC5CCCC5)ncnc43)C2O)cc1 (stereo partly drawn) | 200 nM | 130 nM | 0.77 | – | 770 nM
7 | Nc1ncnc2c1ncn2[C@@H]1O[C@H](CO)C[C@H]1O | – | – | 2.1 | – | –
8 | OC[C@@H]1C[C@@H](O)[C@H](n2cnc3c(NC4CCCC4)ncnc32)O1 | – | – | 4.3 | – | –
9 | Nc1ncnc2c1ncn2[C@@H]1OC(CO)[C@H](NC(=O)c2ccccc2)[C@H]1O (single isomer, unassigned) | 10900 nM | 11100 nM | 1.1 | – | 2470 nM
10 | O=C(N[C@H]1C(CO)O[C@@H](n2cnc3c(NC4CCCC4)ncnc32)[C@@H]1O)c1ccccc1 (single isomer, unassigned) | – | – | 0.8 | – | 2760 nM
11 | Nc1ncnc2c1ncn2[C@@H]1OC(CO)[C@H](NC(=O)CCCC2CCCCC2)[C@H]1O (single isomer, unassigned) | 3590 nM | 2680 nM | 0.75 | – | 1770 nM
12 | Nc1ncnc2c1ncn2[C@@H]1OC(CO)[C@H](NC(=O)CCOc2ccccc2)[C@H]1O (single isomer, unassigned) | – | 12600 nM | 0.74 | – | 11800 nM
13 | O=C(CCc1ccccc1)N[C@H]1C(CO)O[C@@H](n2cnc3c(NC4CCCC4)ncnc32)[C@@H]1O (single isomer, unassigned) | 370 nM | 350 nM | 0.99 | – | 7940 nM
14 | O=C(CCCc1ccccc1)N[C@H]1C(CO)O[C@@H](n2cnc3c(NC4CCCC4)ncnc32)[C@@H]1O (single isomer, unassigned) | 130 nM | 100 nM | 0.94 | – | 650 nM
15 | O=C(N[C@H]1C(CO)O[C@@H](n2cnc3c(NC4CCCC4)ncnc32)[C@@H]1O)c1ccc(Cl)cc1 (single isomer, unassigned) | 110 nM | 81 nM | 0.87 | – | 580 nM
16 | O=C(N[C@H]1C(CO)O[C@@H](n2cnc3c(NC4CCCC4)ncnc32)[C@@H]1O)c1ccc(Cl)c(Cl)c1 (single isomer, unassigned) | – | – | 0.73 | – | 2020 nM
17 | O=C(N[C@H]1C(CO)O[C@@H](n2cnc3c(NC4CCCC4)ncnc32)[C@@H]1O)c1ccc([N+](=O)[O-])cc1 (single isomer, unassigned) | 820 nM | 740 nM | 0.91 | – | 6850 nM
18 | O=C(CCCCc1ccccc1)N[C@H]1C(CO)O[C@@H](n2cnc3c(NC4CCCC4)ncnc32)[C@@H]1O (single isomer, unassigned) | 240 nM | 200 nM | 0.83 | – | 4230 nM
19 | Cc1ccc(C(=O)N[C@H]2C(CO)O[C@@H](n3cnc4c(NC5CCCC5)ncnc43)[C@@H]2O)cc1C (single isomer, unassigned) | – | – | 0.73 | – | 3680 nM
